The nature of series [1]: Association constant of hematin-aminoquinoline complex formation reported by spectrophotometric titration in aqueous dimethyl sulfoxide(DMSO) at pH 7.5. Conditions: buffer. Format: ADME. The procedure, abridged: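 Spectrophotometric titration of monomeric hematin with aminoquinoline, fitted to 1:1 complex formation. Run at 25 °C, pH 7.5, in 40% aqueous DMSO with 20 mM HEPES. Reported as log K, the average of three independent measurements ± 1 SEM.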

Series [2] is described as follows: Acid dissociation constant of the tertiary ammonium group. The class given is ADME. The settings on record: read-out: pKa2. The procedure, abridged:
(§1)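 Glass-electrode potentiometric titration under nitrogen at 25 °C in 0.15 M NaCl background electrolyte. Data were fitted to give two pKa values per aminoquinoline. Reported values are the average of three independent measurements, with error given as 1 SD.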

The nature of series [3]: Acid dissociation constant of the quinolinium cation. The class given is ADME. The settings on record: read-out: pKa1. Summed up: as §1
A further series relates to Plasmodium falciparum. Kind of series: In vitro antiplasmodial activity against chloroquine-sensitive Plasmodium falciparum D10. Format: functional, organism-based.
Series [4] is described as follows: Normalised IC50 was measured. Format: functional. The procedure, abridged: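 Normalized IC50 is the D10 P. falciparum IC50 multiplied by α. α is the compound's calculated vacuolar accumulation ratio divided by chloroquine's, both from measured pKa values, assuming vacuolar pH 5.5 and external pH 7.4.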

Each structure is given as a SMILES string.

Here are results for 11 molecules from ChEMBL document CHEMBL1135536, “Structure-activity relationships in 4-aminoquinoline antiplasmodials. The role of the group at the 7-position” (J Med Chem, 2002).

By IC50 is commonly meant the point on the concentration scale where inhibition reaches its midpoint. With `CCN(CC)CCNc1ccnc2cc(Cl)ccc12`, the “Log K” value in series [1] amounted to 5.81. Further, the pKa in series [2] is 8.83; in series [3], 7.56. Besides, the IC50 in the series with Plasmodium falciparum turned out to be 37 nM; in series [4] it was 23 nM.
The like results for `CCN(CC)CCNc1ccnc2cc([N+](=O)[O-])ccc12` were, in that order, 4.65, 8.8, 6.28, 325 nM and 28 nM.
Turning to `CCN(CC)CCNc1ccnc2cc(Br)ccc12`, the “Log K” value in series [1] came to 4.99. Further, the pKa in series [2] stood at 7.97; in series [3], 7.93. Moreover, the half-maximal inhibitory concentration (IC50) came out at 36 nM with Plasmodium falciparum and 28 nM in series [4].
The corresponding values for `CCN(CC)CCNc1ccnc2cc(I)ccc12` are 5.02, 7.79, 7.48, 35 nM and 17 nM.
The corresponding values for `CCN(CC)CCNc1ccnc2cc(C(F)(F)F)ccc12` are 4.67, 7.65, 7.5, 99 nM and 48 nM.
The like results for `CCN(CC)CCNc1ccnc2cc(N)ccc12` were, in that order, 4.35, 10, 8.36, greater than 5000 nM and greater than 4830 nM.
`CCN(CC)CCNc1ccnc2cc(C)ccc12`: the “Log K” value in series [1] was 4.86. Moreover, the values for the pKa in series [2] and in series [3] were 9.51 and 8.12, respectively. For the same molecule, the IC50 in the series with Plasmodium falciparum turned out to be 82 nM; in series [4] it was 74 nM.
The corresponding values for `CCN(CC)CCNc1ccnc2cc(O)ccc12` are 4.48, 8.95, 6.82, 3070 nM and 700 nM.
Turning to `CCN(CC)CCNc1ccnc2cc(F)ccc12`, in series [1], the “Log K” value came out at 4.6. Besides, the pKa in series [2] is 9.24; in series [3], 7.62. The 50% inhibitory concentration (IC50) with Plasmodium falciparum worked out at 138 nM; in series [4], 92 nM.
For `CCN(CC)CCNc1ccnc2ccccc12`, in series [1], the “Log K” value was 4.75. Moreover, the pKa was 9.42 in series [2] and 7.96 in series [3]. Moreover, the results for the IC50 (in the series with Plasmodium falciparum; in series [4]) were 1060 nM and 892 nM, respectively.
The corresponding values for `CCN(CC)CCNc1ccnc2cc(OC)ccc12` are 4.83, 9.5, 8.09, 448 nM and 399 nM.
